According to ChEMBL document CHEMBL1124043, “Pyrido[2,1-b]quinazolinecarboxamide derivatives as platelet activating factor antagonists” (J Med Chem, 1988):

Legend:
[1] = tested on: Platelet-activating factor receptor (Canis familiaris); assay: Percent inhibition of binding of platelet activating factor (PAF) to dog platelets using [3H]PAF as radioligand at a concentration of 1 uM; conditions: Canis lupus familiaris
Canis familiaris = species on record: Canis familiaris; assay: Relative rate of hydrolysis in dog whole liver homogenates; assay type: ADME, Canis lupus familiaris
Method in brief: (§1)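 Whole liver homogenate, equivalent to 21 mg fresh liver, in 40 mM potassium phosphate pH 7.4 with 0.4 mM substrate, final volume 1.0 mL. Incubated 10 min at 37 °C, then quenched with acetonitrile-methanol (9:1). Amine product measured in the supernatant by HPLC. Unincubated and no-substrate controls run in parallel. Rate expressed as nmol formed/10 min per 21 mg liver.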

[2] = Relative rate of hydrolysis in squirrel monkey whole liver homogenates; assay type: ADME, tissue-based; conditions: saimiri, tissue homogenate
Method in brief: as §1

Cavia porcellus = species on record: Cavia porcellus; assay: Relative rate of hydrolysis in guinea pig whole liver homogenates; assay type: ADME
Method in brief: as §1

Compound: CC(C)c1ccc2nc3ccc(S(=O)(=O)NCCCCc4cccnc4)cn3c(=O)c2c1
- inhibition [1]: 7%

Compound: CC(C)c1ccc2nc3ccc(C(=O)NCCCCCc4cccnc4)cn3c(=O)c2c1
- inhibition [1]: 9%

Compound: CC(C)c1ccc2nc3ccc(C(=O)N[C@@H](C)CCCc4cccnc4)cn3c(=O)c2c1
- Relative rate (Canis familiaris): 1.9
- Relative rate [2]: 0.26
- Relative rate (Cavia porcellus): 0.5

Compound: CC(C)c1ccc2nc3ccc(CNCCCCc4cccnc4)cn3c(=O)c2c1
- inhibition [1]: 15%

Compound: Cc1cc2nc3ccc(C(=O)NCCCCc4ccccc4)cn3c(=O)c2cc1C
- inhibition [1]: 4%

Compound: CC(C)c1ccc2nc3ccc(C(=O)NC(C)(C)CCCc4cccnc4)cn3c(=O)c2c1
- Relative rate (Cavia porcellus): < 0.01

Compound: CC(C)c1ccc2nc3ccc(C(=O)NCCCCCCCc4cccnc4)cn3c(=O)c2c1
- inhibition [1]: 19%

Compound: Cc1cc2nc3ccc(C(=O)NCCCCc4ccc[n+](C)c4)cn3c(=O)c2cc1C
- inhibition [1]: 0%

Compound: CC(C)c1ccc2nc3ccc(C(=O)NCCCc4cccnc4)cn3c(=O)c2c1
- inhibition [1]: 5%

Compound: Cc1cc2nc3ccc(C(=O)NCCCCc4cnc[n+](C)c4)cn3c(=O)c2cc1C
- inhibition [1]: 0%

Compound: CC(C)c1ccc2nc3ccc(CCCCCCc4cccnc4)cn3c(=O)c2c1
- inhibition [1]: 15%

Compound: CC(C)c1ccc2nc3ccc(C(=O)NCCCCc4cccnc4)cn3c(=O)c2c1
- Relative rate (Cavia porcellus): 1

Compound: CC(C)c1ccc2nc3ccc(C(=O)N[C@H](C)CCCc4cccnc4)cn3c(=O)c2c1
- Relative rate (Canis familiaris): < 0.01
- Relative rate [2]: < 0.01
- Relative rate (Cavia porcellus): 0.063

Compound: CC(CCCc1cccnc1)NC(=O)c1ccc2nc3ccc(C(C)C)cc3c(=O)n2c1 (racemic)
- Relative rate (Canis familiaris): 1.9
- Relative rate [2]: 0.49
- Relative rate (Cavia porcellus): 0.35
